Experimental data published in ChEMBL document CHEMBL1126657, “Benzylamine antioxidants: relationship between structure, peroxyl radical scavenging, lipid peroxidation inhibition, and cytoprotection” (1993).
In brackets after ≈: the same amount, converted by molar mass. Activity calls are given as the source filed them. No cut-off for these calls is given here.

Legend:
[1] = species on record: Rattus norvegicus; experiment: Percent viability of rat hippocampal neurons exposed to hydrogen peroxide (50 uM) in the presence of the test agent (5 uM); type: functional
In short: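 Primary rat hippocampal neuron cultures were given test agent (5 μM) and exposed for 15 min to H2O2 (50 μM). Survival was scored by vital dye staining 18 h later. n = 3 cultures prepared on different days, mean ± SD.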

[2] = species on record: Oryctolagus cuniculus; experiment: Inhibition of iron-dependent peroxidation of rabbit vesicular membrane lipids (minimum test concentration that gave greater than 50% inhibition).; type: functional
In short: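 Lipids from rabbit brain vesicular membranes were peroxidized in an iron-dependent system. Value is the minimum tested concentration giving ≥50% inhibition (μM), n = 3.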

[3] = percent inhibition of 2,2'-azobis(2-amidinopropane)dihydrochloride induced decay of (R)-phycoerythrin fluorescence emission; type: functional; design: concentration or dose not given beside the values; conditions: dose or concentration not given here
In short: (§1)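 R-PE (4.5 × 10⁻⁸ M stock) was mixed with test agent (3 μM stock; 1 μM final) in 75 mM phosphate buffer pH 7.0 and equilibrated 5 min at 37 °C. AAPH (12 mM stock, freshly made) was then added. Fluorescence (ex 544, em 590 nm) was read every 5 min for 25 min and normalized to 0 min. Percent inhibition at 15 min = (sample − AAPH)/(control − AAPH) × 100, n = 4.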

[4] = Percent inhibition of 2,2'-azobis(2-amidinopropane)dihydrochloride induced decay of (R)-phycoerythrin fluorescence emission; type: functional; design: concentration or dose not given beside the values; conditions: dose or concentration not given here; in short: as §1
[5] = test system: Rattus norvegicus; experiment: Hypotensive effect in anesthetized normotensive rat expressed as effective dose; type: functional
[6] = test system: Rattus norvegicus; experiment: Hypotensive effect in anesthetized normotensive rat expressed as effective dose; No effect; type: functional, organism-based
[7] = test system: Rattus norvegicus; experiment: Hypotensive effect in up to 0.1 mg/kg, slight pressor response (~16-17%) at 1 mg/kg; type: functional, organism-based
[8] = test system: Rattus norvegicus; experiment: Hypotensive effect in anesthetized normotensive rat expressed as effective dose; Study; type: functional, organism-based

Q: Which Cell viability [1] does the source give for `CCCCCCCOc1cc(CN(C)C)cc(OCCCCCCC)c1O.Cl` here?
A: 75.7%

Q: What about the MIC [2] of the same compound?
A: 1 µM

Q: What about the inhibition [3] of the same compound?
A: 7.2%

Q: For `CCC(CC)Oc1cc(CN(C)C)cc(OC(CC)CC)c1O.Cl`, which Cell viability [1] is on record?
A: 15.2%

Q: What about the inhibition [4] of the same compound?
A: 66.8%

Q: What about the ED20 [5] of the same compound?
A: 0.42 mg/kg

Q: What about the MIC [2] of the same compound?
A: 10 µM

Q: Which Cell viability [1] does the source give for `CCCCCCCOc1cc(CN2CCN(CCO)CC2)cc(OC)c1O.Cl.Cl` here?
A: 63%

Q: What about the ED20 [5] of the same compound?
A: > 1 mg/kg

Q: And the MIC [2]?
A: 2.3 µM

Q: What about the inhibition [3] of the same compound?
A: 64.4%

Q: What does the source list for `CCCNCc1cc(OC)c(O)c(OC)c1.Cl`?
A: Cell viability [1]: 13.3%; inhibition [4]: 80.1%; MIC [2]: > 100 µM; ED20 [6]: inactive

Q: Which Cell viability [1] does the source give for `CCCCCCCCNCc1cc(OC)c(O)c(OC)c1.Cl` here?
A: 59.8%

Q: And the ED20 [7]?
A: Pressor

Q: What about the MIC [2] of the same compound?
A: 10 µM

Q: And the inhibition [3]?
A: 60.9%

Q: With `CCCOC(=O)c1cc(O)c(O)c(O)c1` [PROPYL GALLATE] as the compound, how does the MIC [2] read?
A: 3 µM (≈ 0.637 µg/mL)

Q: What about the inhibition [3] of the same compound?
A: 40%

Q: Which Cell viability [1] does the source give for `CCCCCN(CCCCC)Cc1cc(OC)c(O)c(OC)c1.Cl` here?
A: 35.5%

Q: And the inhibition [4]?
A: 50.6%

Q: What about the ED20 [5] of the same compound?
A: > 1 mg/kg

Q: What about the MIC [2] of the same compound?
A: 30 µM

Q: For `CCCCCNCc1cc(OC)c(O)c(OC)c1.Cl`, which Cell viability [1] is on record?
A: 29%

Q: What about the inhibition [4] of the same compound?
A: 61.6%

Q: And the MIC [2]?
A: > 100 µM

Q: And the ED20 [6]?
A: inactive

Q: For `COc1cc(CN(C)C)cc(OC)c1O.Cl`, which Cell viability [1] is on record?
A: 5.2%

Q: And the inhibition [4]?
A: 69%

Q: And the MIC [2]?
A: > 100 µM

Q: What about the ED20 [6] of the same compound?
A: inactive

Q: With `CCCCOc1cc(CN(C)C)cc(OCCCC)c1O.Cl` as the compound, how does the Cell viability [1] read?
A: 35.8%

Q: And the inhibition [4]?
A: 73.3%

Q: And the ED20 [5]?
A: 1 mg/kg

Q: What about the MIC [2] of the same compound?
A: 10 µM

Q: With `CCNCc1cc(OC)c(O)c(OC)c1.Cl` as the compound, how does the Cell viability [1] read?
A: 3.1%

Q: And the inhibition [4]?
A: 71.8%

Q: What about the MIC [2] of the same compound?
A: > 100 µM

Q: And the ED20 [6]?
A: inactive

Q: Which results are given for `CCN(CC)Cc1cc(OC)c(O)c(OC)c1.Cl`?
A: Cell viability [1]: 3.7%; inhibition [4]: 66.7%; MIC [2]: > 100 µM; ED20 [6]: inactive

Q: With `CN(C)Cc1cc(OC2CCCC2)c(O)c(OC2CCCC2)c1.Cl` as the compound, how does the Cell viability [1] read?
A: 28.9%

Q: What about the inhibition [4] of the same compound?
A: 74.3%

Q: And the MIC [2]?
A: 10 µM

Q: What about the ED20 [8] of the same compound?
A: Study

Q: For `CCCCCCCOc1cc(CN(C)C)cc(OC)c1O.Cl`, which Cell viability [1] is on record?
A: 44%

Q: And the ED20 [5]?
A: > 1 mg/kg

Q: What about the MIC [2] of the same compound?
A: 2.3 µM

Q: And the inhibition [3]?
A: 62.5%

Q: Which results are given for `CCCCCCNCc1cc(OC)c(O)c(OC)c1.Cl`?
A: Cell viability [1]: 42.6%; inhibition [4]: 65.2%; MIC [2]: 100 µM; ED20 [6]: inactive

Q: Which Cell viability [1] does the source give for `CC(C)Oc1cc(CN2CCN(CCO)CC2)cc(OC(C)C)c1O.Cl.Cl` here?
A: 45.3%

Q: What about the inhibition [4] of the same compound?
A: 71.6%

Q: And the MIC [2]?
A: > 100 µM

Q: What about the ED20 [6] of the same compound?
A: inactive

Q: For `CCCCNCc1cc(OC)c(O)c(OC)c1.Cl`, which Cell viability [1] is on record?
A: 17.1%

Q: And the inhibition [4]?
A: 62.4%

Q: And the MIC [2]?
A: > 100 µM

Q: What about the ED20 [6] of the same compound?
A: inactive

Q: For `CCCCCCCCCNCc1cc(OC)c(O)c(OC)c1.Cl`, which Cell viability [1] is on record?
A: 47.1%

Q: And the ED20 [7]?
A: Pressor

Q: What about the MIC [2] of the same compound?
A: 5.3 µM

Q: What about the inhibition [3] of the same compound?
A: 52.9%

Q: What does the source list for `CCCCCOc1cc(CN(C)C)cc(OCCCCC)c1O.Cl`?
A: Cell viability [1]: 51.2%; inhibition [4]: 44.9%; MIC [2]: 2.3 µM; ED20 [8]: Study

Q: For `CCCCCCOc1cc(CN(C)C)cc(OCCCCCC)c1O.Cl`, which Cell viability [1] is on record?
A: 73.1%

Q: What about the ED20 [5] of the same compound?
A: 0.36 mg/kg

Q: What about the MIC [2] of the same compound?
A: 1 µM

Q: What about the inhibition [3] of the same compound?
A: 17.6%

Q: With `CCCCCCCNCc1cc(OC)c(O)c(OC)c1.Cl` as the compound, how does the Cell viability [1] read?
A: 48.3%

Q: What about the MIC [2] of the same compound?
A: 30 µM

Q: What about the inhibition [3] of the same compound?
A: 63.5%

Q: For `CCOc1cc(CN(C)C)cc(OCC)c1O.Cl`, which Cell viability [1] is on record?
A: 14.7%

Q: What about the inhibition [4] of the same compound?
A: 71.6%

Q: What about the MIC [2] of the same compound?
A: 100 µM

Q: What about the ED20 [6] of the same compound?
A: inactive

Q: What does the source list for `CCCCCCCOc1c(O)cc(CN2CCN(CCO)CC2)cc1O.Cl.Cl`?
A: Cell viability [1]: 50.3%; MIC [2]: 30 µM; inhibition [3]: 60.3%

Q: Which Cell viability [1] does the source give for `CCCCCNCc1cc(OC(C)C)c(O)c(OC(C)C)c1.Cl` here?
A: 42.8%

Q: And the ED20 [5]?
A: > 1 mg/kg

Q: And the MIC [2]?
A: 30 µM

Q: What does the source list for `CCCCCCCOc1c(O)cc(CN(C)C)cc1O.Cl`?
A: Cell viability [1]: 47%; MIC [2]: 30 µM; inhibition [3]: 43.8%

Q: Which results are given for `CCCCN(CCCC)Cc1cc(OC)c(O)c(OC)c1.Cl`?
A: Cell viability [1]: 26.4%; inhibition [4]: 66.6%; MIC [2]: > 100 µM; ED20 [6]: inactive

Q: What does the source list for `COc1cc(CN(CC(C)C)CC(C)C)cc(OC)c1O.Cl`?
A: Cell viability [1]: 28.7%; inhibition [4]: 63.7%; MIC [2]: 30 µM; ED20 [6]: inactive

Q: With `CCCCCCCNCc1cc(OC(C)C)c(O)c(OC(C)C)c1.Cl` as the compound, how does the Cell viability [1] read?
A: 43.5%

Q: And the ED20 [5]?
A: > 1 mg/kg

Q: And the MIC [2]?
A: 10 µM

Q: Which results are given for `CNCc1cc(OC)c(O)c(OC)c1.Cl`?
A: Cell viability [1]: 7.5%; inhibition [4]: 75.8%; MIC [2]: > 100 µM; ED20 [6]: inactive

Q: With `CCCOc1cc(CN(C)C)cc(OCCC)c1O.Cl` as the compound, how does the Cell viability [1] read?
A: 31.3%

Q: What about the inhibition [4] of the same compound?
A: 91.8%

Q: What about the ED20 [5] of the same compound?
A: 1 mg/kg

Q: What about the MIC [2] of the same compound?
A: 30 µM

Q: With `CCCN(CCC)Cc1cc(OC)c(O)c(OC)c1.Cl` as the compound, how does the Cell viability [1] read?
A: 5.4%

Q: What about the inhibition [4] of the same compound?
A: 63.7%

Q: And the MIC [2]?
A: > 100 µM

Q: And the ED20 [6]?
A: inactive

Q: With `CC(C)Oc1cc(CN(C)C)cc(OC(C)C)c1O.Cl` as the compound, how does the Cell viability [1] read?
A: 35.8%

Q: What about the inhibition [4] of the same compound?
A: 69.3%

Q: What about the MIC [2] of the same compound?
A: > 100 µM

Q: And the ED20 [6]?
A: inactive
